Laboratory results published in ChEMBL document CHEMBL1926569, “Novel (E)-1-(4-methyl-2-(alkylamino)thiazol-5-yl)-3-arylprop-2-en-1-ones as potent antimicrobial agents” (2011).
Converted amounts (≈) assume the structure as drawn.

Columns and labels:
Staphylococcus aureus [1] = experiment: Antibacterial activity against Staphylococcus aureus ATCC 6538 after 24 hrs by microdilution method; format: functional; conditions: ATCC 6538, 24 h
Method in brief: (§1)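 Broth microdilution in 96-well plates. Bacterial suspensions were adjusted in sterile saline to 1.0 × 10⁵ CFU/ml, prepared daily and kept at 4 °C. Compound was added to LB broth with 1.0 × 10⁴ CFU per well and shaken at 160 rpm for 24 h at […] (so in the source). MIC is the lowest concentration with no visible growth under a binocular microscope. OD655 was also read. Duplicate, repeated three times.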

Bacillus cereus [2] = experiment: Antibacterial activity against clinical isolate of Bacillus cereus after 24 hrs by microdilution method; format: functional; method in brief: as §1
Micrococcus flavus [3] = experiment: Antibacterial activity against Micrococcus flavus ATCC 10240 after 24 hrs by microdilution method; format: functional; conditions: ATCC 10240, 24 h; method in brief: as §1
Listeria monocytogenes [4] = experiment: Antibacterial activity against Listeria monocytogenes NCTC 7973 after 24 hrs by microdilution method; format: functional; conditions: NCTC 7973, 24 h; method in brief: as §1
Pseudomonas aeruginosa [5] = experiment: Antibacterial activity against Pseudomonas aeruginosa ATCC 27853 after 24 hrs by microdilution method; format: functional; conditions: ATCC 27853, 24 h; method in brief: as §1
Salmonella typhimurium [6] = experiment: Antibacterial activity against Salmonella Typhimurium ATCC 13311 after 24 hrs by microdilution method; format: functional, Salmonella enterica subsp. enterica serovar Typhimurium; conditions: Salmonella enterica, ATCC 13311, 24 h; method in brief: as §1
Escherichia coli [7] = experiment: Antibacterial activity against Escherichia coli ATCC 35210 after 24 hrs by microdilution method; format: functional; conditions: ATCC 35210, 24 h; method in brief: as §1
Enterococcus faecalis [8] = experiment: Antibacterial activity against Enterococcus faecalis isolated from human after 24 hrs by microdilution method; format: functional; method in brief: as §1
Staphylococcus aureus [9] = experiment: Antibacterial activity against Staphylococcus aureus ATCC 6538 incubated for 24 hrs followed by serial sub-cultivation for 24 hrs by microdilution method; format: functional; conditions: ATCC 6538, 24 h
Method in brief: (§2)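 MBC: after the 24 h LB broth microdilution (1.0 × 10⁴ CFU per well, 160 rpm), wells were serially sub-cultured into fresh broth plates and incubated a further 24 h. MBC is the lowest concentration with no visible growth, taken as 99.5% killing of the original inoculum. Duplicate, repeated three times.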

Bacillus cereus [10] = experiment: Antibacterial activity against clinical isolate of Bacillus cereus incubated for 24 hrs followed by serial sub-cultivation for 24 hrs by microdilution; format: functional; method in brief: as §2
Micrococcus flavus [11] = experiment: Antibacterial activity against Micrococcus flavus ATCC 10240 incubated for 24 hrs followed by serial sub-cultivation for 24 hrs by microdilution; format: functional; conditions: ATCC 10240, 24 h; method in brief: as §2
Listeria monocytogenes [12] = experiment: Antibacterial activity against Listeria monocytogenes NCTC 7973 incubated for 24 hrs followed by serial sub-cultivation for 24 hrs by microdilution; format: functional; conditions: NCTC 7973, 24 h; method in brief: as §2
Pseudomonas aeruginosa [13] = experiment: Antibacterial activity against Pseudomonas aeruginosa ATCC 27853 incubated for 24 hrs followed by serial sub-cultivation for 24 hrs by microdilution; format: functional; conditions: ATCC 27853, 24 h; method in brief: as §2
Salmonella typhimurium [14] = experiment: Antibacterial activity against Salmonella Typhimurium ATCC 13311 incubated for 24 hrs followed by serial sub-cultivation for 24 hrs by microdilution; format: functional, Salmonella enterica subsp. enterica serovar Typhimurium; conditions: Salmonella enterica, ATCC 13311, 24 h; method in brief: as §2
Escherichia coli [15] = experiment: Antibacterial activity against Escherichia coli ATCC 35210 incubated for 24 hrs followed by serial sub-cultivation for 24 hrs by microdilution; format: functional; conditions: ATCC 35210, 24 h; method in brief: as §2
Enterococcus faecalis [16] = experiment: Antibacterial activity against Enterococcus faecalis isolated from human incubated for 24 hrs followed by serial sub-cultivation for 24 hrs by microdilution; format: functional; method in brief: as §2
Aspergillus ochraceus [17] = experiment: Antifungal activity against Aspergillus ochraceus ATCC 12066 after 72 hrs by serial dilution technique; format: functional; conditions: ATCC 12066, 72 h
Method in brief: (§3)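 Modified microdilution in 96-well plates. Fungi were kept on malt agar at 4 °C. Spores were washed off in sterile 0.85% saline with 0.1% Tween 80. Compounds were dissolved at 1 mg/ml in 5% DMSO with 0.1% Tween 80 and added to malt broth with inoculum. Plates were shaken at 160 rpm for 72 h at 28 °C. Duplicate, repeated three times.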

Aspergillus niger [18] = experiment: Antifungal activity against Aspergillus niger ATCC 6275 after 72 hrs by serial dilution technique; format: functional; conditions: ATCC 6275, 72 h; method in brief: as §3
Aspergillus flavus [19] = experiment: Antifungal activity against Aspergillus flavus ATCC 9643 after 72 hrs by serial dilution technique; format: functional; conditions: ATCC 9643, 72 h; method in brief: as §3
Talaromyces funiculosus [20] = experiment: Antifungal activity against Penicillium funiculosum ATCC 36839 after 72 hrs by serial dilution technique; format: functional; conditions: ATCC 36839, 72 h; method in brief: as §3
Penicillium ochrochloron [21] = experiment: Antifungal activity against Penicillium ochrochloron ATCC 9112 after 72 hrs by serial dilution technique; format: functional; conditions: ATCC 9112, 72 h; method in brief: as §3
Trichoderma viride [22] = experiment: Antifungal activity against Trichoderma viride IAM 5061 after 72 hrs by serial dilution technique; format: functional; conditions: IAM 5061, 72 h; method in brief: as §3
Candida albicans [23] = experiment: Antifungal activity against Candida albicans isolated from human after 72 hrs by serial dilution technique; format: functional; method in brief: as §3
Aspergillus ochraceus [24] = experiment: Antifungal activity against Aspergillus ochraceus ATCC 12066 incubated for 72 hrs followed by serial sub-cultivation for 72 hrs by serial dilution technique; format: functional; conditions: ATCC 12066, 72 h
Method in brief: (§4)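 MFC: material from 72 h malt broth microdilution wells was serially sub-cultured into fresh broth plates and incubated a further 72 h at 28 °C. Fungicidal concentration is taken from growth after sub-culture. Duplicate, repeated three times.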

Aspergillus fumigatus [25] = experiment: Antifungal activity against Aspergillus fumigatus isolated from human incubated for 72 hrs followed by serial sub-cultivation for 72 hrs by serial dilution technique; format: functional; method in brief: as §4
Aspergillus niger [26] = experiment: Antifungal activity against Aspergillus niger ATCC 6275 incubated for 72 hrs followed by serial sub-cultivation for 72 hrs by serial dilution technique; format: functional; conditions: ATCC 6275, 72 h; method in brief: as §4
Aspergillus flavus [27] = experiment: Antifungal activity against Aspergillus flavus ATCC 9643 incubated for 72 hrs followed by serial sub-cultivation for 72 hrs by serial dilution technique; format: functional; conditions: ATCC 9643, 72 h; method in brief: as §4
Talaromyces funiculosus [28] = experiment: Antifungal activity against Penicillium funiculosum ATCC 36839 incubated for 72 hrs followed by serial sub-cultivation for 72 hrs by serial dilution technique; format: functional; conditions: ATCC 36839, 72 h; method in brief: as §4
Penicillium ochrochloron [29] = experiment: Antifungal activity against Penicillium ochrochloron ATCC 9112 incubated for 72 hrs followed by serial sub-cultivation for 72 hrs by serial dilution technique; format: functional; conditions: ATCC 9112, 72 h; method in brief: as §4
Trichoderma viride [30] = experiment: Antifungal activity against Trichoderma viride IAM 5061 incubated for 72 hrs followed by serial sub-cultivation for 72 hrs by serial dilution technique; format: functional; conditions: IAM 5061, 72 h; method in brief: as §4
Candida albicans [31] = experiment: Antifungal activity against Candida albicans isolated from human incubated for 72 hrs followed by serial sub-cultivation for 72 hrs by serial dilution technique; format: functional; method in brief: as §4
Pseudomonas aeruginosa [32] = experiment: Ratio of ampicillin MIC to compound MIC for Pseudomonas aeruginosa ATCC 27853; format: functional
Aspergillus ochraceus [33] = experiment: Ratio of bifonazole to compound for Aspergillus ochraceus ATCC 12066; format: functional
Aspergillus niger [34] = experiment: Ratio of bifonazole to compound for Aspergillus niger ATCC 6275; format: functional
Talaromyces funiculosus [35] = experiment: Ratio of bifonazole to compound for Penicillium funiculosum ATCC 36839; format: functional
Penicillium ochrochloron [36] = experiment: Ratio of bifonazole to compound for Penicillium ochrochloron ATCC 9112; format: functional
Trichoderma viride [37] = experiment: Ratio of bifonazole to compound for Trichoderma viride IAM 5061; format: functional
Candida albicans [38] = experiment: Ratio of bifonazole to compound for Candida albicans isolated from human; format: functional
Aspergillus ochraceus [39] = experiment: Ratio of ketoconazole to compound for Aspergillus ochraceus ATCC 12066; format: functional
Aspergillus fumigatus [40] = experiment: Ratio of ketoconazole to compound for Aspergillus fumigatus isolated from human; format: functional
Penicillium ochrochloron [41] = experiment: Ratio of ketoconazole to compound for Penicillium ochrochloron ATCC 9112; format: functional
Candida albicans [42] = experiment: Ratio of ketoconazole to compound for Candida albicans isolated from human; format: functional
Aspergillus ochraceus [43] = experiment: Antifungal activity against Aspergillus ochraceus after 72 hrs by serial dilution technique

- MIC (Staphylococcus aureus [1]): 57.1 µM (≈ 20.1 µg/mL)
- MIC (Bacillus cereus [2]): 28.6 µM (≈ 10 µg/mL)
- MIC (Micrococcus flavus [3]): 57.1 µM (≈ 20.1 µg/mL)
- MIC (Listeria monocytogenes [4]): 85.7 µM (≈ 30.1 µg/mL)
- MIC (Pseudomonas aeruginosa [5]): 57.1 µM (≈ 20.1 µg/mL)
- MIC (Salmonella typhimurium [6]): 57.1 µM (≈ 20.1 µg/mL)
- MIC (Escherichia coli [7]): 57.1 µM (≈ 20.1 µg/mL)
- MIC (Enterococcus faecalis [8]): 57.1 µM (≈ 20.1 µg/mL)
- MIC (Aspergillus ochraceus [17]): 28.9 µM (≈ 10.2 µg/mL)
- MIC (Aspergillus niger [18]): 42.9 µM (≈ 15.1 µg/mL)
- MIC (Aspergillus flavus [19]): 42.9 µM (≈ 15.1 µg/mL)
- MIC (Talaromyces funiculosus [20]): 28.9 µM (≈ 10.2 µg/mL)
- MIC (Penicillium ochrochloron [21]): 28.9 µM (≈ 10.2 µg/mL)
- MIC (Trichoderma viride [22]): 28.9 µM (≈ 10.2 µg/mL)
- MIC (Candida albicans [23]): 28.9 µM (≈ 10.2 µg/mL)
- MIC (Aspergillus ochraceus [43]): 42.9 µM (≈ 15.1 µg/mL)
SMILES: CCNc1nc(C)c(C(=O)/C=C/c2cccc(Br)c2)s1
- MBC (Staphylococcus aureus [9]): 71.4 µM (≈ 25.1 µg/mL)
- MBC (Bacillus cereus [10]): 71.4 µM (≈ 25.1 µg/mL)
- MBC (Micrococcus flavus [11]): 85.7 µM (≈ 30.1 µg/mL)
- MBC (Listeria monocytogenes [12]): 100 µM (≈ 35.1 µg/mL)
- MBC (Pseudomonas aeruginosa [13]): 71.4 µM (≈ 25.1 µg/mL)
- MBC (Salmonella typhimurium [14]): 71.4 µM (≈ 25.1 µg/mL)
- MBC (Escherichia coli [15]): 71.4 µM (≈ 25.1 µg/mL)
- MBC (Enterococcus faecalis [16]): 71.4 µM (≈ 25.1 µg/mL)
- MFC (Aspergillus ochraceus [24]): 42.9 µM (≈ 15.1 µg/mL)
- MFC (Aspergillus fumigatus [25]): 57.1 µM (≈ 20.1 µg/mL)
- MFC (Aspergillus niger [26]): 57.1 µM (≈ 20.1 µg/mL)
- MFC (Aspergillus flavus [27]): 57.1 µM (≈ 20.1 µg/mL)
- MFC (Talaromyces funiculosus [28]): 42.9 µM (≈ 15.1 µg/mL)
- MFC (Penicillium ochrochloron [29]): 58.2 µM (≈ 20.4 µg/mL)
- MFC (Trichoderma viride [30]): 57.2 µM (≈ 20.1 µg/mL)
- MFC (Candida albicans [31]): 57.2 µM (≈ 20.1 µg/mL)
- Ratio (Pseudomonas aeruginosa [32]): 10
- Ratio (Aspergillus ochraceus [33]): 10
- Ratio (Aspergillus niger [34]): 10
- Ratio (Talaromyces funiculosus [35]): 10
- Ratio (Penicillium ochrochloron [36]): 10
- Ratio (Trichoderma viride [37]): 10
- Ratio (Candida albicans [38]): 10
- Ratio (Aspergillus ochraceus [39]): 10
- Ratio (Aspergillus fumigatus [40]): 10
- Ratio (Penicillium ochrochloron [41]): 10
- Ratio (Candida albicans [42]): 10
